Platelet DG rel: platelet dense granule release activity. 0.22% of 300,000 active. inhibition, %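 (compounds screened at 7.5 µM in platelet-rich plasma)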. human platelet-rich plasma, SFLLRN dense granule ATP release, luminescence. AID 1663;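 active = mean replicate score, as percent of positive control, at or above 50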
TRPC4 block: inhibitors of mouse TRPC4 channel; Q9QUQ5; 0.39% of 300,000 active; HEK293 TRPC4beta/mu-opioid, DAMGO-evoked Fluo4 calcium flux; stronger effect = lower value; B-score at 10 µM;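 active = B-score over 3 SD under the library average, no early fluorescence shift, positive overall ratio signal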
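Assay system: TRPC4beta/mu-opioid receptor HEK293 cell line; compound dosing: single concentration per test compound; detection: Fluo4 Ca2+ flux fluorescence; evaluation: per-well B score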
TRPC6 activator: activators of mouse TRPC6 channel | Q61143 | HEK293-TRPC6 membrane potential dye fluorescence; stronger effect = higher value | B-score at 10 µM | 0.13% of 310,000 active | AID 2550;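 active = B-score of the integrated fluorescence ratio above library mean plus 3 SD, and starting fluorescence ratio within library mean plus 5 SD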;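 note: higher score means more depolarization so channel activation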
TRPC6 inh: blocks the mouse TRPC6 cation channel. B-score at 10 µM. 1.1% of 310,000 active. HEK293-TRPC6, membrane potential dye, ACh-evoked depolarization; stronger effect = lower value. Q61143;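 active = B-score under library mean minus 3 SD, initial fluorescence not abnormally high, positive integrated signal ratio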;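 note: B-score derived from integrated fluorescence ratio over the kinetic read; more negative B-score means stronger inhibition of depolarization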
TRPC4 PAM: allosteric potentiators of mouse TRPC4 channel; Q9QUQ5; HEK293 TRPC4beta/mu-opioid, DAMGO EC20, Fluo-4 Ca2+ flux; stronger effect = higher value; B-score at 10 µM; 0.42% of 310,000 active;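 active = B-score of calcium response area above 5 SD of library B-scores, with initial fluorescence ratio within 5 SD of library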;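 note: B-score of integrated fluorescence ratio over time as area under calcium response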
TRPC4 act: opens the mouse TRPC4 cation channel | Q9QUQ5 | HEK293 TRPC4beta/mu-opioid, Fluo4 calcium fluorescence; stronger effect = higher value | B-score at 10 µM | 0.49% of 310,000 active | AID 2237;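 active = B-score above 5 SD of library B-scores, and initial fluorescence ratio not above library mean plus 5 SD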;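 note: positive B-score marks a calcium rise read as TRPC4 activation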
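System – HEK293 cells stably co-expressing mouse TRPC4beta and mu-opioid receptor · Signal – Fluo4 calcium-sensitive dye fluorescence, kinetic, 1 Hz baseline · Benchmarks – buffer (low) and maximal DAMGO (high) · Read-out – B score of integrated fluorescence ratio per well · Incubation – dye loading 45 min room temperature, 110 s kinetic read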
HEK293 MPD ctr: checks TRPC6 modulator effects in parental HEK293 cells | membrane potential dye fluorescence | membrane potential signal change, % at 10 µM | AID 488924 | shares compounds with TRPC6 inh | 51% of 2,400 active;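 active = membrane potential signal moves up or down beyond 5 SD from buffer-only wells, on both duplicate plates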
HEK293 MPD ctr 2: second check of TRPC6 modulator effects in parental HEK293 cells | inhibition, % at 10 µM | membrane potential dye fluorescence; after compound, maximal acetylcholine stimulation | 14% of 2,400 active | shares compounds with TRPC6 inh;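 active = membrane potential signal drops by more than 5 SD from the mean control signal, in both duplicate plates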;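 note: plate controls were acetylcholine ECmax control wells for no effect and buffer only wells for full effect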
TRPC4/MOR mod: tests whether TRPC6 modulators also affect mouse TRPC4 | shares compounds with TRPC6 inh | HEK293 TRPC4/mu-opioid, membrane potential fluorescence | percent change from control (negative = decrease, positive = increase), % at 10 µM | 69% of 2,400 active;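 active = membrane potential signal moved up or down beyond 5 SD of buffer control wells, in both duplicate plates, actives on both sides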;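 note: plate controls were assay buffer wells for no effect and DAMGO maximal-effect wells for full effect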
TRPC4/MOR inh 2: mouse TRPC4 off-target activity of TRPC6 modulators, second screen. shares compounds with TRPC6 inh. HEK293 TRPC4/mu-opioid, membrane potential dye fluorescence; stimulated with maximal-effect DAMGO. inhibition, % at 10 µM. 55% of 2,400 active. AID 488928;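 active = drop in membrane potential signal beyond 5 SD of the control wells in both duplicate plates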;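 note: TRPC4 counter screen for TRPC6 hits run under conditions tuned for TRPC6 not TRPC4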
TRPC6 inh conf: confirmation of mouse TRPC6 inhibitors; AID 488960; shares compounds with TRPC6 inh; inhibition, % at 10 µM; HEK293-TRPC6, membrane potential dye, ACh-evoked depolarization; 43% of 3,300 active;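 active = fluorescence ratio falls more than 5 SD below the full-stimulation control mean, in both duplicate runs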;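 note: integrated fluorescence ratio of peak minus minimum over baseline after agonist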
TRPC6 act conf: confirmation of mouse TRPC6 activators | shares compounds with TRPC6 inh | HEK293-TRPC6 membrane potential dye fluorescence, FDSS | activation, % at 10 µM | 11% of 2,800 active | AID 488961;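 active = ratio signal rise beyond 5 SD above unstimulated control wells' mean, seen in both duplicate runs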;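 note: plate controls were buffer EC0 wells for no effect and acetylcholine ECmax response for full effect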
Numbers without * were called inactive; i = inactive; . = not tested or not shown. Compounds with a hit are over-represented: about 2.5% of the library has one in this group of screens.

SMILES	Platelet DG rel	TRPC4 block	TRPC6 activator	TRPC6 inh	TRPC4 PAM	TRPC4 act	HEK293 MPD ctr	HEK293 MPD ctr 2	TRPC4/MOR mod	TRPC4/MOR inh 2	TRPC6 inh conf	TRPC6 act conf
CCN1/C(=C/c2ccc3cc(C)ccc3[n+]2CC)Sc2ccc3sccc3c21	6	i	i	i	i	i	.	.	.	.	.	.
CCC(=O)N1CCc2cc(S(=O)(=O)CCC(=O)N(C)c3ccc(OC)cc3OC)ccc21	29	i	i	i	i	i	.	.	.	.	.	.
CCOc1ccc(NC(=S)N(CC)Cc2ccccc2)cc1	2	i	i	i	i	i	.	.	.	.	.	.
COC(=O)CCCn1nc(NC(=O)COc2ccc(F)cc2)cc1C	7	i	i	i	i	i	.	.	.	.	.	.
COc1ccccc1C(=O)NC(=S)NNC(=O)c1sc2ccccc2c1Cl	6	i	i	i	i	i	.	.	.	.	.	.
CCCCCCN=C(C)c1ccccc1O	-8	i	i	i	i	i	.	.	.	.	.	.
COc1cccc(CNC23CC4CC(CC(C4)C2)C3)c1OCc1ccccc1	3	i	15*	-7.8*	i	i	752%*	i	147%*	80%*	78%*	241%*
C(=N\Nc1nc(N2CCCCC2)nc(N2CCCCC2)n1)/c1c[nH]c2ccccc12	0	i	i	-7.9*	i	i	-56%*	i	-15%*	42%*	58%*	i
Cc1cc(C)cc(OCC(=O)N/N=C\c2cn(C)nc2C)c1	5	i	i	i	i	i	.	.	.	.	.	.
O=C(CCNC(=O)c1ccccc1Cl)NCCc1ccc(C(F)(F)F)cc1	5	i	i	i	i	i	.	.	.	.	.	.
N#Cc1c(N2CCCC(O)C2)nc(N)c2c(N)nc3c(c12)CC(=O)N3C12CC3CC(CC(C3)C1)C2 (stereo unspecified)	0	i	i	-6.1*	i	i	i	i	i	i	i	i
Cc1ccc2ncnc(NCCCCCC(=O)O)c2c1	-3	i	i	i	i	i	.	.	.	.	.	.
CCOC(=O)c1ccc(NC(=S)N(CCN2CCCCCC2)Cc2ccco2)cc1	-14	i	i	i	i	i	.	.	.	.	.	.
CCn1c(-c2cc(-c3ccc(C)c(C)c3)nc3ccccc23)n[nH]c1=S	5	i	i	i	i	i	.	.	.	.	.	.
CCN1C(=O)C(CC(=O)Nc2ccc(F)cc2)N(CCCN2CCN(c3ccc(F)cc3)CC2)C1=S (stereo unspecified)	20	i	i	-6.5*	i	i	i	i	i	47%*	44%*	i
COc1cc(Nc2nc3ccccc3nc2NS(=O)(=O)c2ccc([N+](=O)[O-])cc2)cc(OC)c1OC	-1	i	i	-6.4*	i	i	-116%*	i	-26%*	50%*	48%*	i
